Test results reported in ChEMBL document CHEMBL1121556, “Structure-activity relationships in a series of newly synthesized 1-amino-substituted ellipticine derivatives” (J Med Chem, 1980).
Blank lines part the entries; values can stand above or below the molecule they belong to. Starred links: 1 amine or outer side, 2 acyl side, 3 side chain; linkers in the order of their positions; H or OH if unused. Positions of bridges follow the written chain, without caps; N, C: chain ends. Non-standard residues stand in square brackets, D forms with d. Residues, ends and D or L forms follow the SMILES beside them. Chains are numbered I, II in the order given. Actinocin(1to9) = Cc1c2oc3c(C)ccc(C(=O)[*:2])c3nc-2c(C(=O)[*:1])c(N)c1=O; NMeV = CN[C@H](C(=O)O)C(C)C; Sar = CNCC(=O)O

What was measured:
[1] = system: Nucleic Acid; test: Apparent association constant towards DNA at concentration of 1E-7/M; assay type: nucleic-acid assay; settings: Bos taurus
Procedure, shortened: (§1)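 Association constants for DNA binding were derived from absorption changes of calf thymus DNA at 6 × 10^-7 M, expressed as mononucleotide concentration. The buffer was 50 mM Tris-HCl, pH 7.4, with 0.1 M NaCl.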

[2] = system: Mus musculus; test: In vivo evaluation for the antitumor activity on L1210 leukemia cells at the dose 15 mg/kg administered intraperitoneally 1 day after 10 e5 L1210 leukemia cells and increase in life span;(P<0.01).; assay type: functional; settings: L1210, ip, 24 h, route intraperitoneal
[3] = system: Friend leukemia cells (Mus musculus); test: In vitro concentration required for growth inhibition of murine Friend leukemia cell; settings: read-out: ID50 (the source's name)
[4] = system: Nucleic Acid; test: B app constant towards DNA; assay type: nucleic-acid assay; settings: Bos taurus; procedure, shortened: as §1
[5] = system: Mus musculus; test: In vivo acute toxicity (lethal dose) against mice by intraperitoneal administration; assay type: organism-based; settings: ip
Procedure, shortened: (§2)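 Mice (ICFW, C3H or B6D2 F1; 6-8 weeks; 22-24 g) in five groups of six. Drug dissolved in acidified saline (equimolar acetic acid) and given as a single ip or iv dose of 2, 5, 10, 25 or 50 mg/kg. Mortality observed over 30 days to set the lethal dose (LD100) and the highest nonlethal dose (LD0).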

[6] = system: Mus musculus; test: In vivo acute toxicity (nonlethal dose) against mice by intraperitoneal administration; assay type: organism-based; settings: ip; procedure, shortened: as §2
[7] = system: Mus musculus; test: In vivo evaluation for the antitumor activity on L1210 leukemia cells at the dose 15 mg/kg administered intraperitoneally; assay type: functional; settings: route intraperitoneal
[8] = system: Mus musculus; test: In vivo antitumor activity on L1210 leukemia cells at the dose 15 mg/kg administered intraperitoneally 1 day after 10 e5 L1210 leukemia cells and range of deaths; assay type: functional; settings: route intraperitoneal
[9] = system: Mus musculus; test: In Vivo antitumor activity on grafted tumor friend cells at the dose 2.5 mg/kg and decrease in intravenous 10 e 6 cells and median survival time; assay type: functional
Procedure, shortened: (§3)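 Friend tumor cells, 10^6, injected iv into syngeneic mice. Mice randomized in groups of 16. Drug dissolved in acidified saline (equimolar acetic acid) and given as a single iv dose 3 days after inoculation. Median survival time recorded. %ILS = (treated median survival − control median survival)/control median survival × 100.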

[10] = system: Mus musculus; test: In Vivo evaluation for the antitumor activity on grafted tumor friend cells at the dose 2.5 mg/kg and Increase in the life span; assay type: functional; procedure, shortened: as §3
[11] = system: Nucleic Acid; test: Apparent association constant towards DNA at concentration of 10e-7/M; assay type: nucleic-acid assay; settings: Bos taurus; procedure, shortened: as §1
[12] = system: Mus musculus; test: In vivo acute toxicity (lethal dose) against mice by intravenous administration; assay type: organism-based; procedure, shortened: as §2
[13] = system: Mus musculus; test: In vivo antitumor activity on L1210 leukemia cells at the dose 2.5 mg/kg administered intraperitoneally 1 day after 10 e5 L1210 leukemia cells and range of deaths; assay type: functional; settings: route intraperitoneal
[14] = system: Mus musculus; test: In vivo acute toxicity (nonlethal dose) against mice by intravenous administration; assay type: organism-based; procedure, shortened: as §2
[15] = system: Mus musculus; test: In vivo evaluation for the antitumor activity on L1210 leukemia cells at the dose 2.5 mg/kg administered intraperitoneally 1 day after 10 e5 L1210 leukemia cells and increase in life span; assay type: functional; settings: L1210, ip, 24 h, route intraperitoneal
[16] = system: Mus musculus; test: In vivo evaluation for the antitumor activity on L1210 leukemia cells at the dose 2.5 mg/kg administered intraperitoneally 1 day after 10 e5 L1210 leukemia cells and Mean survival time; assay type: functional; settings: route intraperitoneal
[17] = system: Mus musculus; test: In Vivo evaluation for the antitumor activity on grafted tumor friend cells at the dose 5 mg/kg and Increase in the life span; assay type: functional; procedure, shortened: as §3
[18] = system: Mus musculus; test: In vivo antitumor activity on L1210 leukemia cells at the dose 5 mg/kg administered intraperitoneally 1 day after 10 e5 L1210 leukemia cells and range of deaths; assay type: functional; settings: route intraperitoneal
[19] = system: Mus musculus; test: In vivo evaluation of antitumor activity on L1210 leukemia cells at the dose 5 mg/kg administered intraperitoneally 1 day after 10 e5 L1210 leukemia cells and Mean survival time; assay type: functional; settings: route intraperitoneal
[20] = system: Mus musculus; test: In Vivo antitumor activity on grafted tumor friend cells at the dose 5 mg/kg and decrease in intravenous 10 e 6 cells and median survival time; assay type: functional; procedure, shortened: as §3
[21] = system: Mus musculus; test: In vivo evaluation of antitumor activity on L1210 leukemia cells at the dose 5 mg/kg administered intraperitoneally 1 day after 10 e5 L1210 leukemia cells and increase in life span;; assay type: functional; settings: L1210, ip, 24 h, route intraperitoneal
[22] = system: Nucleic Acid; test: Apparent association constant towards DNA at concentration of 10e-7/M.; assay type: nucleic-acid assay; settings: Bos taurus; procedure, shortened: as §1
[23] = system: Mus musculus; test: In vivo evaluation of antitumor activity on L1210 leukemia cells at the dose 15 mg/kg administered intraperitoneally 1 day after 10 e5 L1210 leukemia cells and Mean survival time; assay type: functional; settings: route intraperitoneal
[24] = system: Mus musculus; test: In vivo evaluation of antitumor activity on L1210 leukemia cells at the dose 15 mg/kg administered intraperitoneally 1 day after 10 e5 L1210 leukemia cells and increase in life span; assay type: functional; settings: L1210, ip, 24 h, route intraperitoneal
[25] = system: Nucleic Acid; test: Apparent association constant towards DNA at concentration of 10 E-7/M; assay type: nucleic-acid assay; settings: Bos taurus; procedure, shortened: as §1

IC50 [3]: 300 nM
Compound: Cc1c2ccnc(NCCCN)c2cc2c1[nH]c1ccc(OCc3ccccc3)cc12

IC50 [3]: 500 nM
Compound: COc1ccc2[nH]c3c(C)c4ccnc(NCCCn5ccnc5)c4cc3c2c1

IC50 [3]: 5000 nM
Compound: COc1ccc2[nH]c3c(C)c4cc[n+](C)c(Nc5ccccc5)c4cc3c2c1

IC50 [3]: 5000 nM
Bapp [4]: 0.13
K app [22]: 4e+07 M⁻¹
Compound: COc1ccc2[nH]c3c(C)c4ccnc(NCCCCN)c4cc3c2c1

IC50 [3]: 2000 nM
Compound: CCN(CC)CCCNc1nccc2c(C)c3[nH]c4ccc(OCc5ccccc5)cc4c3cc12

IC50 [3]: 1000 nM
Compound: CCN(CC)CCCNc1nccc2c(C)c3[nH]c4ccc(OCc5ccccc5)cc4c3c(C)c12

IC50 [3]: 200 nM
Bapp [4]: 0.07
K app [25]: 3.05e+07 M⁻¹
Compound: COc1ccc2[nH]c3c(C)c4ccnc(NCCCN)c4cc3c2c1

More lines, now with the values behind:

Compound: CCN(CC)CCCNc1nccc2c(C)c3[nH]c4ccc(OC)cc4c3cc12
K app [1]: 3.15e+07 M⁻¹
ILS at 15 mg/kg [2]: 24.6%
IC50 [3]: 5000 nM
Bapp [4]: 0.1
LD100 [5]: 30 mg/kg
LD0 [6]: 15 mg/kg
MST [7]: 14.3 days
Range of deaths [8]: 19 days

Compound: CCN(CC)CCCNc1nccc2c(C)c3[nH]c4ccc(O)cc4c3c(C)c12
MST [9]: 11.4 days
IC50 [3]: 30 nM
ILS at 2.5 mg/kg [10]: 34.1%
K app [11]: 2e+07 M⁻¹
LD100 [12]: 7 mg/kg
Bapp [4]: 0.16
Range of deaths [13]: 19 days
LD100 [5]: 7 mg/kg
LD0 [6]: 2.5 mg/kg
LD0 [14]: 2 mg/kg
ILS at 2.5 mg/kg [15]: 57.1%
MST [16]: 16.4 days

Compound: COc1ccc2[nH]c3c(C)c4ccnc(NCCN)c4cc3c2c1
ILS at 5 mg/kg [17]: 18.8%
IC50 [3]: 100 nM
K app [11]: 3.3e+07 M⁻¹
Bapp [4]: 0.135
LD100 [5]: 10 mg/kg
LD0 [6]: 5 mg/kg
Range of deaths [18]: 20 days
MST [19]: 13.8 days
MST [20]: 10.1 days
ILS at 5 mg/kg [21]: 8.7%

Compound: Cc1c2cc[n+](C)cc2c(C)c2c1[nH]c1ccc(O)cc12 [ELLIPTINIUM]
IC50 [3]: 300 nM

Compound: Cc1c2oc3c(C)ccc(C(=O)N[C@@H]4C(=O)N[C@H](C(C)C)C(=O)N5CCC[C@H]5C(=O)N(C)CC(=O)N(C)[C@@H](C(C)C)C(=O)O[C@@H]4C)c3nc-2c(C(=O)N[C@@H]2C(=O)N[C@H](C(C)C)C(=O)N3CCC[C@H]3C(=O)N(C)CC(=O)N(C)[C@@H](C(C)C)C(=O)O[C@@H]2C)c(N)c1=O [DACTINOMYCIN] (I: T[dV]P[Sar][NMeV] / II: T[dV]P[Sar][NMeV]; ester I:1-I:C, II:1-II:C; linker I:N-II:N via Actinocin(1to9))
IC50 [3]: 1 nM

Compound: COc1ccc2[nH]c3c(C)c4ccnc(NCCCN(C)C)c4c(C)c3c2c1
IC50 [3]: 300 nM
MST [23]: 15.3 days
ILS at 15 mg/kg [24]: 33.3%
LD100 [5]: 30 mg/kg
LD0 [6]: 15 mg/kg
Range of deaths [8]: 18 days

Compound: CCN(CCCN)CCCNc1nccc2c(C)c3[nH]c4ccc(OC)cc4c3cc12
IC50 [3]: 200 nM
LD100 [5]: 15 mg/kg
LD0 [6]: 5 mg/kg
